Most compounds without a hit are left out; they make up all but 2.8% or so of the library.
T cell modulator: modulators of CD8 T cell-vesicle binding, primary screen, mouse 2C CD8+ T cells, flow cytometry; 2C CD8+ T cell-vesicle binding; active compounds read low; response (vesicle binding), % at 7 µM; 0.068% of 330,000 active;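 active = response, share of CD8 T cells binding vesicles, and their 90th percentile fluorescence all below set limits, cut at about 80% in these data, passing the limit was not always enough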;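 also: values below 100% mean blocked vesicle binding to the CD8+ T cells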
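Also added: QL9-peptide-loaded Drosophila micro-vesicles bearing Ld, ICAM-1 and B7-1; Test system: purified 2C TCR transgenic mouse naive CD8+ T cells; Measured by: cytometric PE anti-B7-1 and Alexa647 anti-CD8 signals after 1% paraformaldehyde fixation; Timing: binding step 1.5 h, 37 °C, antibody labelling 20 min, ice.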
Rtt109 Vps75: inhibitors of C. albicans Rtt109/Vps75 HAT, primary screen, biochemical, ThioGlo CoA-SH fluorescence, plate reader; inhibition, % at 34.9 µM; purified Rtt109/Vps75, 4 h; 0.16% of 330,000 active;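 active = inhibition of at least 50% in every replicate; inconclusive = best replicate reaches 50% inhibition but some replicates fall short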
NR3A LBD binder: binders of NR3A ligand-binding domain, primary screen, biophysical, differential scanning fluorimetry, uHTS; AID 1259313, 2017; Glutamate receptor ionotropic, NMDA 3A (GRIN3A) ligand-binding domain; Tm shift relative to glycine control, % at 25 µM; NR3A LBD differential scanning fluorimetry, Tm shift; 0% = protein alone, 100% = glycine-bound protein; 2.5% of 340,000 active;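 active = melting temperature shift of at least 10% of the positive control shift, at one fixed dose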
JMJD2C inh: inhibitors of GASC-1 histone demethylase, primary screen, biochemical, fluorescence, DELFIA europium. Lysine-specific demethylase 4C (Homo sapiens), Q9H3R0. GST-JMJD2C(1-420) H3K9me3 demethylation. inhibition, % at 2.35 µM. 0.069% of 330,000 active. AID 2099, 2009;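 active = more than half of a compound's replicate wells show inhibition beyond 50%, single wells judged on their own value; inconclusive = some, but no more than half, of replicates pass 50% inhibition; inactive = no replicate passes 50% inhibition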;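 also: signal counts dimethyl H3K9 product captured on neutravidin plate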
Target sequence (Q9H3R0 1-420 limits assumed): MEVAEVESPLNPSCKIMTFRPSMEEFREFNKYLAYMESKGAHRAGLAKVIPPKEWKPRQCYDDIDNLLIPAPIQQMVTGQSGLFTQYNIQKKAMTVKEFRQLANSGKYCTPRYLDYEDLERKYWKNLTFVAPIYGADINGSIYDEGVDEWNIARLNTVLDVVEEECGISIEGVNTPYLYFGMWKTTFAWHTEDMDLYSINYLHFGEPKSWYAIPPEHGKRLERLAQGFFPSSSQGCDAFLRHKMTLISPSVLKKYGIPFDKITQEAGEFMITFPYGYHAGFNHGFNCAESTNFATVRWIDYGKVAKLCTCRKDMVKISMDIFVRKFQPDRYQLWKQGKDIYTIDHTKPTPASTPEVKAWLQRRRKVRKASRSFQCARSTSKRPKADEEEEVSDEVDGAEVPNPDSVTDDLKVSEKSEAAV
A number is an active result; 0 = inactive; ? = inconclusive; - = not tested or not shown.

SMILES	T cell modulator	Rtt109 Vps75	NR3A LBD binder	JMJD2C inh
CC(/C=N/NC(=O)c1nnn(-c2nonc2N)c1C(C)C)=C\c1ccco1	0	0	18.7	0
Cc1cc(NC(=O)COC(=O)C2CC(=O)N(c3cccc(Cl)c3)C2)no1 (stereo unspecified)	0	0	0	0
COc1ccc(N=c2oc3cc(O)ccc3cc2C(=O)Nc2ccccn2)cc1OC	0	0	15	0
CCOC(=O)c1cnc2ccc(OC)cc2c1NCc1ccccc1	0	0	0	0
Cc1ccc2nc(SCC(=O)c3c(C)[nH]c4ccccc34)[nH]c2c1	0	0	11.8	0
CCN(CC(=O)Nc1ccccc1OC)C(=O)CN1C(=O)NC(C)(c2ccc3ccccc3c2)C1=O (stereo unspecified)	-	0	0	-
O=C(Nn1c(O)c(C=C2N=c3ccccc3=N2)sc1=S)c1ccccc1Cl	0	0	23	0
O=C(CSCc1ccc(C(=O)O)cc1)Nc1ccc2ccccc2c1	0	0	0	0
Cc1ccc(S(=O)(=O)Nc2ccc(N=Nc3ccc(O)cc3)cc2)cc1	0	0	14.0	0
CCc1ccc(Nc2nnc(SCC(=O)Nc3sccc3C(N)=O)s2)cc1	0	0	10	0
CC(/C=C1\SC(=S)N(CCC(=O)Nc2ccccc2O)C1=O)=C\c1ccccc1	0	0	20	0
O=[N+]([O-])c1ccc(N/N=C/c2c[nH]c3ccccc23)cc1	0	0	30	0
Cc1ccc(NC(=S)Nc2ccc(C(C)C)cc2)cc1S(=O)(=O)N1CCCCCC1	0	0	28	0
CN(/N=C\c1ccc(O)c(O)c1)c1nc(-c2ccccc2)cc(-c2ccccc2)n1	0	0	21.4	0
CCN(CC)S(=O)(=O)c1ccc(N/N=C/c2cc(OC)ccc2O)nc1	0	0	24.2	0
CCOc1ccc(NS(=O)(=O)c2ccc(NS(C)(=O)=O)cc2)cc1	0	0	0	0
CCOc1ccccc1NC(=O)COC(=O)/C=C/c1cccs1	0	0	0	0
O=C(Nc1ccc2c(c1)OCO2)Nc1ccc2c(c1)OCO2	0	0	0	0
COc1ccc(CNC(=O)c2cc(-c3cc(C)ccc3O)n[nH]2)cc1	0	0	0	0
O=C(COc1ccccc1[N+](=O)[O-])NCCC1=CCCCC1	0	0	11.0	0
O=C(O)C(c1ccccc1)N1C(=O)/C(=C\c2ccc(-c3ccccc3Cl)o2)SC1=S (stereo unspecified)	0	0	31	0
Cn1c(/C=C/c2ccc(Br)cc2)nc2ccccc2c1=O	0	0	0	0
O=[N+]([O-])c1ccc(N/N=C/c2cccc(O)c2O)cc1	0	0	35	0
CC1CN(Cc2ccccc2)c2nc3c(c(=O)[nH]c(=O)n3C)n2C1 (stereo unspecified)	0	0	29	0
O=C(O)c1cccc2c1C(=O)c1ccc(-c3ccc(F)cc3OCc3ccccc3)cc1S2(=O)=O	0	0	13	0
SMILES	T cell modulator	Rtt109 Vps75	NR3A LBD binder	JMJD2C inh
O=C(Nc1cccc2ncccc12)c1ccc(F)cc1	0	0	12	0
O=C1c2ccc(-c3ccc(F)cc3OCc3ccccc3)cc2S(=O)(=O)c2cccc(C(=O)N3CCN(c4ncc(Br)cn4)CC3)c21	0	0	0	-
COc1ccc(C)cc1NS(=O)(=O)c1ccc(NC(=O)CN(c2cc([N+](=O)[O-])ccc2C)S(C)(=O)=O)cc1	0	0	20	0
CCOc1ccc(NC(=O)CN(C)C(=O)CCC2CCCCC2)cc1OCC	0	0	0	0
O=[N+]([O-])c1ccc(NN=Cc2cccc([N+](=O)[O-])c2)cc1	-	0	34	-
Cc1ccc(C(=O)OCN2C(=O)c3ccccc3C2=O)cc1S(=O)(=O)N1CCOCC1	0	0	0	0
CCc1nn(C)c2c(=O)c(=O)c2n(C)[nH]1	0	0	0	0
Cc1ccc(Oc2cc(NC(=O)CCCn3nc([N+](=O)[O-])cc3C)cc([N+](=O)[O-])c2)cc1	0	0	10	0
COC(=O)c1ccc(NCc2cc(O)ccc2O)cc1O	-	0	0	-
NNC(=O)c1nn(-c2ccc(Cl)cc2)ccc1=O	0	0	0	55
COC(=O)c1cn[nH]c1NC(=S)Nc1ccc(Cl)c(Cl)c1	0	0	11.4	0
O=C(Nc1ccc(/C=C/c2nc3ccccc3o2)cc1)c1c(F)cccc1F	0	0	20	0
CCN(CC)C(=O)[C@H]1C[C@H](CC(=O)NCCC2=CCCCC2)C(=O)N2CCc3c([nH]c4cc(CCC(=O)N(C)C)ccc34)[C@]12C	-	0	0	-
COc1cccc(Nc2nnc(SCC(=O)Nc3sccc3C(N)=O)s2)c1	0	0	0	0
CCCCCCc1cc2cc(-c3nnc(-c4ccccc4O)o3)c(=O)oc2cc1O	0	0	28.6	0
COC(=O)c1ccc2[nH]c3cccc(/C(=C/c4ccccc4)c4ccccc4)c3c2c1	0	0	24	0
O=[N+]([O-])c1ccccc1N/N=C/c1ccccc1	0	0	0	0
COc1ccc(C(=O)N2CCCC(C(N)=O)C2)cc1S(=O)(=O)N1CCOCC1 (stereo unspecified)	0	0	0	-
CCOC(=O)CSc1nnc(Cc2ccccc2)n1-c1cccc(Cl)c1	0	0	733	0
CSc1cccc(NS(=O)(=O)c2ccccc2)c1	0	0	19.9	0
CC(C)OC(=O)CC1C(=O)NCCN1C(=O)COc1ccc(C(C)(C)C)cc1 (stereo unspecified)	0	0	0	0
Cc1ccc(CN2C(=O)c3ccccc3NC2c2cc(Br)ccc2O)cc1 (stereo unspecified)	0	0	21.7	0
CCOC(=O)c1c2c(n(-c3ccc(OC)cc3)c1C)C(=O)C(=O)c1ccccc1-2	-	0	0	-
COc1ccccc1-c1cc(-c2cc(Cl)ccc2O)n[nH]1	0	0	0	0
COc1ccc(NC(=O)c2ccc(NCCCN3CCOCC3)c([N+](=O)[O-])c2)cc1	0	0	14.0	0
SMILES	T cell modulator	Rtt109 Vps75	NR3A LBD binder	JMJD2C inh
O=C(Nc1cc(Cl)ccc1-n1cncn1)c1ccc([N+](=O)[O-])o1	0	0	0	0
Cc1[nH]c(C)c(S(=O)(=O)NCc2ccc(OC(C)C)cc2)c1C(=O)N1CCCC1	0	0	0	0
Cc1cccc(NC(=O)CSc2nnc(NC(=O)C3CCC3)s2)c1	0	0	18.4	0
Cc1ccc(SC[C@H](Cc2ccccc2)N2CCN(CCc3ccccc3)CCC2=O)cc1	0	0	19	0
CC(C)(C)c1ccc(-c2ccc3c(c2)S(=O)(=O)c2ccccc2C3=O)cc1	0	0	0	0
O=C(NCCC(=O)N1CCN(c2ccccn2)CC1)c1ccc(Cl)cc1	0	0	0	0
CCCCc1nc(N2CCOCC2)c(C#N)c2c1COC(C)(C)C2	0	0	15.0	0
NS(=O)(=O)c1ccc(CCNc2nc3c(-c4cccc(F)c4)nnn3c3ccccc23)cc1	0	0	15	0
C=CCc1cc(Cl)ccc1OC(=O)Nc1cccc(Cl)c1	0	0	11	0
COc1ccccc1C(=O)Nc1nnc(SCC(=O)Nc2ccc3c(c2)oc2ccccc23)s1	0	0	0	0
Oc1c(Cl)cc(Cl)cc1C1=NNC(c2ccc(Cl)cc2)C1 (stereo unspecified)	-	0	0	-
